ChEMBL document CHEMBL2151033, “Synthesis, biological evaluation and molecular modeling of 4,6-diarylpyrimidines and diarylbenzenes as novel non-nucleosides HIV-1 reverse transcriptase inhibitors” (Eur J Med Chem, 2012)

Experiments:
[1] = tested on: Human immunodeficiency virus 1; experiment: Antiviral activity against wild type HIV1 3B infected in human MT4 cells assessed as inhibition of virus-induced cytopathic effect after 5 days by MTT assay; format: functional, organism-based; conditions: Human immunodeficiency virus 1, 3B, MT4, 120 h
Summary of the method: (§1)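 Infected and mock-infected MT-4 cells (6×10^5 cells/mL, exponentially growing, spun 5 min at 220 g and resuspended) were treated with serial 5-fold compound dilutions in triplicate. Virus stock at 100-300 CCID50 was added. After 5 days, viability was read spectrophotometrically by MTT at 540 and 690 nm using the median OD of three wells. EC50 is the concentration giving 50% protection from viral cytopathic effect.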

[2] = Selectivity index, ratio of CC50 for human MT4 cells to EC50 for wild type HIV1 3B infected in human MT4 cells; format: toxicity, cell-based; conditions: read-out: Ratio CC50/EC50
Summary of the method: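 Selectivity index is CC50 in mock-infected MT-4 cells divided by EC50 against HIV-1 IIIB. Both come from the 5-day MTT assay run in parallel on infected and uninfected cells with serial 5-fold dilutions in triplicate.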

[3] = Cytotoxicity against human MT4 cells assessed as decrease in cell viability after 5 days by MTT assay; format: cell-based
Summary of the method: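 Uninfected, mock-treated MT-4 cells (6×10^5 cells/mL) were exposed to serial 5-fold compound dilutions in triplicate wells, run alongside the infected series. After 5 days, MTT reduction was read at 540 and 690 nm using the median OD of three wells. CC50 is the concentration that reduces OD540 of the mock-infected control by 50%.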

[4] = tested on: Human immunodeficiency virus 1; experiment: Antiviral activity against HIV1 RES056 harbouring RT K103N/Y181C mutant infected in human MT4 cells assessed as inhibition of virus-induced cytopathic effect after 5 days by MTT assay; format: functional, organism-based; conditions: Human immunodeficiency virus 1, RES056, MT4, 120 h
Summary of the method: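 MT-4 cells (exponentially growing, spun 5 min at 220 g, resuspended at 6×10^5 cells/mL) infected with HIV-1 RES056 (K103N + Y181C) at 100-300 CCID50, with serial 5-fold compound dilutions run in triplicate alongside mock-infected wells. Viability was read by MTT at 540 and 690 nm after 5 days, using the median OD of three wells. EC50 is the concentration giving 50% protection from viral cytopathic effect.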

[5] = tested on: Human immunodeficiency virus 2; experiment: Antiviral activity against HIV2 ROD infected in human MT4 cells assessed as inhibition of virus-induced cytopathic effect after 5 days by MTT assay; format: functional, organism-based; conditions: Human immunodeficiency virus 2, ISOLATE ROD, MT4, 120 h; summary of the method: as §1
[6] = tested on: Human immunodeficiency virus 1; experiment: Ratio of delavirdine EC50 to compound EC50 for wild type HIV1 3B infected in human MT4 cells; format: functional
[7] = tested on: Human immunodeficiency virus 1; experiment: Ratio of nevirapine EC50 to compound EC50 for wild type HIV1 3B infected in human MT4 cells; format: functional

## Cc1cn([C@H]2C[C@H](N=[N+]=[N-])[C@@H](CO)O2)c(=O)[nH]c1=O [ZIDOVUDINE]
[1]
  EC50: 8 nM
[2]
  selectivity ratio: > 12000
[3]
  CC50 at 120 h: > 93.6 µM
[4]
  EC50: 0.006 µM

## Cc1cc(C)c(Nc2cc(Oc3c(C)cc(C#N)cc3C)ncn2)c(C)c1
[5]
  EC50: > 37.5 µM
[1]
  EC50: 5250 nM
[2]
  selectivity ratio: 7
[3]
  CC50 at 120 h: 37.5 µM
[4]
  EC50: > 37.5 µM

## Cc1cc(C#N)cc(C)c1Oc1cc(Nc2ccc(C#N)cc2)ncn1
[5]
  EC50: > 292 µM
[6]
  Ratio EC50: 1.5
[1]
  EC50: 381 nM
[2]
  selectivity ratio: ≥ 740
[3]
  CC50 at 120 h: > 292 µM
[4]
  EC50: > 292 µM

## Cc1cc(C)c(Oc2cccc(Nc3ccc(C#N)cc3)c2)c(C)c1
[5]
  EC50: > 52.6 µM
[1]
  EC50: 599 nM
[2]
  selectivity ratio: 65
[3]
  CC50 at 120 h: 52.6 µM
[4]
  EC50: > 52.6 µM

## Cc1cc(C#N)cc(C)c1Oc1nc(Nc2ccc(C#N)cc2)nc(N)c1Br [ETRAVIRINE]
[5]
  EC50: > 27.8 µM
[2]
  selectivity ratio: 12900

## Cc1cc(C)c(Nc2cccc(Oc3c(C)cc(C)cc3C)c2)c(C)c1
[5]
  EC50: > 43.6 µM
[1]
  EC50: > 43600 nM
[2]
  selectivity ratio: < 1
[3]
  CC50 at 120 h: 43.6 µM

## CC(C)Nc1cccnc1N1CCN(C(=O)c2cc3cc(NS(C)(=O)=O)ccc3[nH]2)CC1 [DELAVIRDINE]
[1]
  EC50: 548 nM
[2]
  selectivity ratio: > 8
[3]
  CC50 at 120 h: > 4.39 µM
[4]
  EC50: > 4.39 µM

## Cc1cc(C)c(Oc2cc(Nc3ccc(C#N)cc3)ncn2)c(C)c1
[5]
  EC50: > 42.2 µM
[6]
  Ratio EC50: 11
[7]
  Ratio EC50: 2
[1]
  EC50: 49 nM
[2]
  selectivity ratio: 870
[3]
  CC50 at 120 h: 42.2 µM
[4]
  EC50: > 42.2 µM

## Cc1cc(C)c(Nc2cccc(Nc3ccc(C#N)cc3)c2)c(C)c1
[5]
  EC50: > 220 µM
[6]
  Ratio EC50: 1.5
[1]
  EC50: 398 nM
[2]
  selectivity ratio: ≥ 552
[3]
  CC50 at 120 h: ≥ 220 µM
[4]
  EC50: > 220 µM

## Cc1cc(C)c(Nc2cc(Oc3c(C)cc(C)cc3C)ncn2)c(C)c1
[5]
  EC50: > 38.5 µM
[1]
  EC50: > 38500 nM
[2]
  selectivity ratio: < 1
[3]
  CC50 at 120 h: 38.2 µM
[4]
  EC50: > 38.5 µM

## Cc1ccnc2c1NC(=O)c1cccnc1N2C1CC1 [NEVIRAPINE]
[1]
  EC50: 97 nM
[2]
  selectivity ratio: > 155
[3]
  CC50 at 120 h: > 15 µM
[4]
  EC50: ≥ 7.6 µM
